Assay results as given in ChEMBL document CHEMBL3860048 (J Med Chem, 2016).
The source made the active and inactive calls. No cut-off for these calls is given here. Where a SMILES comes first, the peptide text is derived from it. [ ]: non-standard residue; d: D form. Phe(3-F) = N[C@@H](Cc1cccc(F)c1)C(=O)O; Arg(Me) = CNC(=N)NCCC[C@H](N)C(=O)O; Aib = CC(C)(N)C(=O)O; azaGly = NNC(=O)O

Columns and labels:
[1] = MRT in Sprague-Dawley rat plasma at 1 mg/kg, iv by LC/MS analysis; assay type: ADME, organism-based
Outline: (§1)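 Single intravenous 1 mg/kg bolus to SD rats (n=3 per group). Blood sampled at 5, 10, 15, 30 min and 1, 2, 4, 8, 24 h. Plasma deproteinized with 0.2% formic acid/methanol (1:4, v/v) plus acetonitrile, spun 15,000 rpm for 5 min, supernatant treated with 0.4% aqueous formic acid and spun again, then quantified by LC/MS. Noncompartmental parameters per rat, reported as mean ± SD.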

[2] = Conformational changes of the compound in distilled water assessed as decrease in beta-sheet content at 0.1 mg/ml by preliminary circular dichroism analysis; design: scale not given: the % may be the effect or the level left
[3] = Cmax in Sprague-Dawley rat plasma at 1 mg/kg, sc by LC/MS analysis; assay type: ADME, organism-based; design: dose 1 mg/kg, route subcutaneous
Outline: (§2)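 Single subcutaneous 1 mg/kg dose to SD rats (n=3 per group). Plasma drawn at 5, 10, 15, 30 min and 1, 2, 4, 8, 24 h. Proteins removed with 0.2% formic acid/methanol (1:4, v/v) plus acetonitrile, centrifuged, supernatant diluted in 0.4% aqueous formic acid, then measured by LC/MS. Noncompartmental analysis per rat, mean ± SD.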

[4] = Bioavailability in Sprague-Dawley rat plasma at 1 mg/kg, sc up to 24 hrs by LC/MS analysis; assay type: ADME, organism-based; outline: as §2
[5] = Volume of distribution in steady state in Sprague-Dawley rat plasma at 1 mg/kg, iv up to 24 hrs by LC/MS analysis; assay type: ADME, organism-based; conditions: read-out: Vdss; outline: as §1
[6] = AUC (0 to 24 hrs) in Sprague-Dawley rat plasma at 1 mg/kg, iv up to 24 hrs by LC/MS analysis; assay type: ADME, organism-based; design: dose 1 mg/kg, time < 24 hr, route intravenous; outline: as §1
Rattus norvegicus [7] = assay: Inhibition of testosterone levels in Crl:CD(SD) rat plasma assessed as plasma testosterone level <0.04 ng/ml at 10 pmol/hr, sc administered as continuous dosing through alzet osmotic pump for 1 week by radio-immunoassay; assay type: functional, organism-based
Outline: (§3)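 Peptide dissolved in 50% DMSO at 3, 10, 30 or 100 µM, loaded into ALZET osmotic pumps for 3 to 100 pmol/h. Pumps implanted sc in 5 Crl:CD(SD) male rats. Plasma testosterone measured by RIA after 1 or 4 weeks. Values below the 0.04 ng/mL detection limit were treated as 0.04. Count of rats below the limit.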

Rattus norvegicus [8] = assay: Inhibition of testosterone levels in Crl:CD(SD) rat plasma assessed as plasma testosterone level <0.04 ng/ml at 30 pmol/hr, sc administered as continuous dosing through alzet osmotic pump for 4 weeks by radio-immunoassay; assay type: functional, organism-based; outline: as §3
KiSS-1 receptor [9] = biological target: KiSS-1 receptor (Rattus norvegicus, UniProt Q924U1); assay: Agonist activity at rat KISS1R expressed in CHO/dhfr cells assessed as increase in intracellular Ca2+ levels measured for 180 secs by Fluo 3-AM dye based FLIPR assay; assay type: functional, cell-based
KiSS-1 receptor (Rattus norvegicus, UniProt Q924U1), sequence (Q924U1 whole entry): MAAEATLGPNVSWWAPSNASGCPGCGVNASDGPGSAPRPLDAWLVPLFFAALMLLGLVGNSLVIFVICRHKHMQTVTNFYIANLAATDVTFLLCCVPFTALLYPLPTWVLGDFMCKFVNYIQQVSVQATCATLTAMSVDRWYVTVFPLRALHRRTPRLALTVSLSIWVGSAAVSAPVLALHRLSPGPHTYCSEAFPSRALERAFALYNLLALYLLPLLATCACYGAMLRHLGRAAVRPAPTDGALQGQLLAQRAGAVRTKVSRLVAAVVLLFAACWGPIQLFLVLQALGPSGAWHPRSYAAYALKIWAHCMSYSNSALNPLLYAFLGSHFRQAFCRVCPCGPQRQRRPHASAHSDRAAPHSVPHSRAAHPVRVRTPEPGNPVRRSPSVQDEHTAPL

KiSS-1 receptor [10] = biological target: KiSS-1 receptor (Homo sapiens, UniProt Q969F8); assay: Agonist activity at human KISS1R expressed in CHO/dhfr cells assessed as increase in intracellular Ca2+ levels measured for 180 secs by Fluo 3-AM dye based FLIPR assay; assay type: functional, cell-based
KiSS-1 receptor (Homo sapiens, UniProt Q969F8), sequence (Q969F8 whole entry): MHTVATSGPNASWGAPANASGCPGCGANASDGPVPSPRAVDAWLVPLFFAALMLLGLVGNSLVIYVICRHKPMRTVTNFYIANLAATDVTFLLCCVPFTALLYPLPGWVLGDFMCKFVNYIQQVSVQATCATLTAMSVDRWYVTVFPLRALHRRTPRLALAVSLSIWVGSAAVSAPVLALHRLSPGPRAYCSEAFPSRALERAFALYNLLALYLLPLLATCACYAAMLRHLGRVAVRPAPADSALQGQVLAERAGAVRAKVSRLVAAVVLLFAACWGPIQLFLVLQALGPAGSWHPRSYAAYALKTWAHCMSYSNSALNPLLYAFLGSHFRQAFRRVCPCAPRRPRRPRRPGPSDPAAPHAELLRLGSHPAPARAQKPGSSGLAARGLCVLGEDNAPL
Outline: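 CHO cells expressing human KISS1R; FLIPR recording of ligand-induced [Ca2+]i rise over time. Maximum response taken and expressed as percent of the response to a maximal concentration of metastin(45-54). EC50 = concentration giving half-maximal mobilization, from nonlinear regression of smoothed data. Reported as ratio to the metastin(45-54) EC50.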

[11] = Tmax in Sprague-Dawley rat plasma at 1 mg/kg, sc by LC/MS analysis; assay type: ADME, organism-based; outline: as §2
[12] = Total clearance in Sprague-Dawley rat plasma at 1 mg/kg, iv up to 24 hrs by LC/MS analysis; assay type: ADME, organism-based; outline: as §1
[13] = MRT in Sprague-Dawley rat plasma at 1 mg/kg, sc by LC/MS analysis; assay type: ADME, organism-based; outline: as §2
[14] = AUC (0 to 24 hrs) in Sprague-Dawley rat plasma at 1 mg/kg, sc by LC/MS analysis; assay type: ADME, organism-based; design: dose 1 mg/kg, time < 24 hr, route subcutaneous; outline: as §2
[15] = Plasma concentration in Sprague-Dawley rat at 1 mg/kg, iv after 5 mins by LC/MS analysis; assay type: ADME, organism-based; outline: as §1
[16] = Solubility of the compound in water up to 500 mg/ml; assay type: physicochemical; conditions: buffer
Rattus norvegicus [17] = assay: Inhibition of testosterone levels in Crl:CD(SD) rat plasma assessed as plasma testosterone level <0.04 ng/ml at 3 pmol/hr, sc administered as continuous dosing through alzet osmotic pump for 1 week by radio-immunoassay; assay type: functional, organism-based; outline: as §3
Rattus norvegicus [18] = assay: Inhibition of testosterone levels in Crl:CD(SD) rat plasma assessed as plasma testosterone level <0.04 ng/ml at 30 pmol/hr, sc administered as continuous dosing through alzet osmotic pump for 1 week by radio-immunoassay; assay type: functional, organism-based; outline: as §3
[19] = Inhibition of testosterone levels in sc dosed Crl:CD(SD) rat plasma assessed as compound dosing causing plasma testosterone level <0.04 ng/ml in all tested animals administered as continuous dosing through alzet osmotic pump for 1 to 4 weeks by radio-immunoassay; assay type: functional
Rattus norvegicus [20] = assay: Inhibition of testosterone levels in CD(SD) rat assessed as plasma testosterone level <0.04 ng/ml at 0.01 nmol/hr, sc administered continuously for 6 days through alzet osmotic pump measured after 6 days by radio-immunoassay; assay type: functional, organism-based
[21] = Solubility of the compound in water at 20 mg/ml; assay type: physicochemical; conditions: buffer
Rattus norvegicus [22] = assay: Inhibition of testosterone levels in CD(SD) rat assessed as plasma testosterone level <0.04 ng/ml at 0.1 nmol/hr, sc administered continuously for 6 days through alzet osmotic pump measured after 6 days by radio-immunoassay; assay type: functional, organism-based
Rattus norvegicus [23] = assay: Inhibition of testosterone levels in CD(SD) rat assessed as plasma testosterone level <0.04 ng/ml at 0.03 nmol/hr, sc administered continuously for 6 days through alzet osmotic pump measured after 6 days by radio-immunoassay; assay type: functional, organism-based

SMILES	MRT [1] [min]	Cmax [3] [µg/mL]	bioavailability [4] [%]	Vd [5] [L/kg]	AUC(0-t) at 24 h [6] [µg·h/mL]	inhibition (Rattus norvegicus [7])	EC50 (KiSS-1 receptor [9]) [nM]	EC50 (KiSS-1 receptor [10]) [nM]	Tmax [11] [min]	clearance [12] [L/h/kg]	MRT [13] [min]	AUC(0-t) at 24 h [14] [µg·h/mL]	concentration at 5 min [15] [µg/mL]	inhibition (Rattus norvegicus [18])	inhibition (Rattus norvegicus [20])	solubility [21]	inhibition (Rattus norvegicus [23])	further results
CNC(=N)NCCC[C@H](NC(=O)[C@H](CC(C)C)NC(=O)NNC(=O)[C@H](Cc1ccccc1)NC(=O)[C@@H](NC(=O)[C@H](CC(N)=O)NC(=O)[C@@H]1C[C@@H](O)CN1C(=O)[C@@H](Cc1ccc(O)cc1)NC(C)=O)[C@@H](C)O)C(=O)N[C@@H](Cc1c[nH]c2ccccc12)C(N)=O [TAK-448]	37.2	0.342	43.9	0.403	1.55	Active	36	5.2	19.8	0.648	72.6	0.679	2.85	Active	Active	Soluble		Activity [2]: 21.9%; inhibition (Rattus norvegicus [8]): Active; solubility [16]: Soluble; inhibition (Rattus norvegicus [17]): Active; MED [19]: 30 pmol/h
CNC(=N)NCCC[C@H](NC(=O)[C@H](CC(C)C)NC(=O)NNC(=O)[C@H](Cc1ccccc1)NC(=O)[C@@H](NC(=O)[C@H](CC(N)=O)NC(=O)[C@@H](CCCCN)NC(=O)[C@@H](Cc1ccc(O)cc1)NC(C)=O)[C@@H](C)O)C(=O)N[C@@H](Cc1c[nH]c2ccccc12)C(N)=O							18	3.6										inhibition (Rattus norvegicus [22]): Active
CNC(=N)NCCC[C@H](NC(=O)[C@H](CC(C)C)NC(=O)NNC(=O)[C@H](Cc1ccccc1)NC(=O)[C@@H](NC(=O)[C@H](CC(N)=O)NC(=O)CNC(=O)[C@@H](Cc1ccc(O)cc1)NC(C)=O)[C@@H](C)O)C(=O)N[C@@H](Cc1c[nH]c2ccccc12)C(N)=O (Ac-[dY]GNTF[azaGly]L[Arg(Me)]W-NH2)							46	5.2								Soluble	Active	
CNC(=N)NCCC[C@H](NC(=O)[C@H](CC(C)C)NC(=O)NNC(=O)[C@H](Cc1ccccc1)NC(=O)[C@@H](NC(=O)[C@H](CC(N)=O)NC(=O)C(C)(C)NC(=O)[C@@H](Cc1ccc(O)cc1)NC(C)=O)[C@@H](C)O)C(=O)N[C@@H](Cc1c[nH]c2ccccc12)C(N)=O (Ac-[dY][Aib]NTF[azaGly]L[Arg(Me)]W-NH2)							17	2.4								Soluble	Active	
CNC(=N)NCCC[C@H](NC(=O)[C@H](CC(C)C)NC(=O)NNC(=O)[C@H](Cc1cccc(F)c1)NC(=O)[C@@H](NC(=O)[C@H](CC(N)=O)NC(=O)[C@H](CCC(=O)O)NC(=O)[C@@H](Cc1ccc(O)cc1)NC(C)=O)[C@@H](C)O)C(=O)N[C@@H](Cc1c[nH]c2ccccc12)C(N)=O (Ac-[dY]ENT[Phe(3-F)][azaGly]L[Arg(Me)]W-NH2)	31.8	0.703	94.5	0.406	1.33	Active	20	0.47	23.4	0.771	65.4	1.26	2.63	Active	Active	Insoluble		
CNC(=N)NCCC[C@H](NC(=O)[C@H](CC(C)C)NC(=O)NNC(=O)[C@H](Cc1cccc(F)c1)NC(=O)[C@@H](NC(=O)[C@H](CC(N)=O)NC(=O)[C@H](CCCCN)NC(=O)[C@@H](Cc1ccc(O)cc1)NC(C)=O)[C@@H](C)O)C(=O)N[C@@H](Cc1c[nH]c2ccccc12)C(N)=O (Ac-[dY]KNT[Phe(3-F)][azaGly]L[Arg(Me)]W-NH2)							7.1	0.43								Soluble		
